Test results published in paper PMC11261619 (Journal of Agricultural and Food Chemistry, 2024).

What was measured:
human OR11A1 = target: T1, human OR11A1 (Homo sapiens, UniProt Q9GZK7); test: cAMP luminescence; assay type: cell-based; conditions: for KFO screening signal on human OR11A1 relative to 3σ-threshold: each KFO 300 μmol/L, triplicate, normalized to response of OR11A1 to geosmin; for Concentration-dependent activation of OR11A1 (concentration–response validation): normalized to OR1A1 response to (R)-(−)-carvone (30 μmol/L), n = 3
T1 sequence (Q9GZK7 1-315): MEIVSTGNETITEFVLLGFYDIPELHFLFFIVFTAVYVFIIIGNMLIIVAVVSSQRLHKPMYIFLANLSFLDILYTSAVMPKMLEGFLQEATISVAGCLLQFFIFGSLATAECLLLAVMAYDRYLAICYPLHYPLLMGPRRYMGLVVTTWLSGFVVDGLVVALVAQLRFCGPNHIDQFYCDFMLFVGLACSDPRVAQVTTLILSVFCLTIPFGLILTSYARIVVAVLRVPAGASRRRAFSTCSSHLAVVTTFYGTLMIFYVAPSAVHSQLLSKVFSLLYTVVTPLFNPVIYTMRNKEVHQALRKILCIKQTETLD

doOR11A1 = target: T2, doOR11A1 (Dipodomys ordii, UniProt A0A1S3GF11); test: cAMP luminescence; assay type: cell-based, Kangaroo rat (Dipodomys ordii)
T2 sequence (A0A1S3GF11 1-311): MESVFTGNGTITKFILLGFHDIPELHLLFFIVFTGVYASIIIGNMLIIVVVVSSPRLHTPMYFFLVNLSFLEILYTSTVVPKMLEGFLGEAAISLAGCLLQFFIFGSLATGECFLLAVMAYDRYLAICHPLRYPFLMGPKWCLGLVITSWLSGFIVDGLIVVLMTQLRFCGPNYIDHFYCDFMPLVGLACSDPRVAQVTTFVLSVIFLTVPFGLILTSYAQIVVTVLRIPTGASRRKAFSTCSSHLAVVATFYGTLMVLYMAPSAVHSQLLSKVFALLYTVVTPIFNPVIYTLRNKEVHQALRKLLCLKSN
Outline: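 HEK-293 cells (DMEM, 4.5 g/L glucose, 10% FBS, 2 mM L-glutamine, penicillin/streptomycin; 37 °C, 5% CO2) co-transfected via ViaFect with the ortholog coding region in IL-6-HaloTag-pFN210A and pGloSensor-22F. Luminescence was averaged before and after odorant application, then baseline-subtracted and mock-subtracted. Responses were normalized to OR1A1 response to (R)-(−)-carvone (30 μmol/L). EC50 came from nonlinear sigmoidal regression; mean ± SD, n = 3–6 independent transfections.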

Row | KFO screening signal on human OR11A1 relative to 3σ-threshold (human OR11A1) | Concentration-dependent activation of OR11A1 (concentration–response validation) (human OR11A1) | Sensitivity of kangaroo rat receptor compared to its human ortholog (doOR11A1; doOR11A1 vs human OR11A1) | Sensitivities of OR11A1 homologues across species compared to the human receptor (doOR11A1; homologues across species vs human OR11A1) | Efficacy of response to geosmin among OR11A1 orthologs (doOR11A1; normalized to OR1A1 response to (R)-(−)-carvone (30 μmol/L)) | SMILES
1 | above the 3σ-threshold | could not be validated |  |  |  | CCCCC(=O)OCC [ethyl pentanoate]
2 | above the 3σ-threshold | could not be validated |  |  |  | C=Cc1ccc(O)cc1 [4-ethenylphenol]

Second part, the compound before the results:

Row | SMILES | KFO screening signal on human OR11A1 relative to 3σ-threshold (human OR11A1) | Concentration-dependent activation of OR11A1 (concentration–response validation) (human OR11A1) | Sensitivity of kangaroo rat receptor compared to its human ortholog (doOR11A1; doOR11A1 vs human OR11A1) | Sensitivities of OR11A1 homologues across species compared to the human receptor (doOR11A1; homologues across species vs human OR11A1) | Efficacy of response to geosmin among OR11A1 orthologs (doOR11A1; normalized to OR1A1 response to (R)-(−)-carvone (30 μmol/L))
3 | CSCCCO [methionol, 3-(methylsulfanyl) Propanol (methionol)] | reached the 3σ-threshold | could not be validated |  |  | 
4 | CC12CCC(CC1)C(C)(C)O2 [1,8-cineol] | reached the 3σ-threshold | could not be validated |  |  | 
5 | C[C@H]1CCC[C@@]2(C)CCCC[C@]12O [geosmin, (4S,4aS,8aR)-4,8a-dimethyloctahydronaphthalen-4a(2H)-ol] |  |  | more than 100 fold | up to 100 fold | most effective responder
